The source made the active and inactive calls. No cut-off for these calls is given here.
Assays:
Rattus norvegicus [1] = test: Minimum effective dose (po) tested for its anxiolytic activity in rat using the shock-induced suppression of drinking (SSD) test.; format: functional; conditions: read-out: MED
How it was run: (§1)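 Rats (n = 8 per dose) were dosed orally at one or more levels and then run in the shock-induced suppression of drinking conflict test. MED is the dose producing a significant rise (p < 0.05, Student's t test) in mean shocks accepted relative to vehicle-treated controls.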

[2] = tested on: GABA-A receptor; anion channel; test: Inhibition of [3H]flunitrazepam binding to GABA-A benzodiazepine receptor of rat cerebral cortex at 500 nM; format: tissue-based
How it was run: (§2)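 Rat cerebral cortex membranes were incubated with [3H]flunitrazepam in the presence of the test agent at a single concentration (nM), run in triplicate with under 7% variation between values. Binding is reported as % inhibition of [3H]flunitrazepam binding.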

[3] = molecular target: T1, GABA-A receptor; anion channel (Rattus norvegicus) (UniProt O09028+P15431+P18506+P18508+P19969+P20236+P23574+P23576+P28471+P28473+P30191+P62813+P63079+P63138+Q91ZM7+Q9ES14); test: Displacement of [3H]flunitrazepam from GABA-A benzodiazepine receptor of rat cerebral cortex at 500 nM; format: tissue-based; how it was run: as §2
Rattus norvegicus [4] = test: Minimum effective dose (ip) tested for its anxiolytic activity in rat using the shock-induced suppression of drinking (SSD) test; NS is No Significant activity at 25 mg/Kg; format: functional, organism-based
How it was run: (§3)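 Shock-induced suppression of drinking (Vogel-type conflict) in rats, with compounds given intraperitoneally at one or more dose levels, 8 rats per dose. MED is the lowest dose giving a significant increase (p < 0.05, Student's t test) in the mean number of shocks taken versus vehicle control.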

[5] = molecular target: GABA-A receptor; anion channel; test: Inhibition of [3H]flunitrazepam binding to GABA-A benzodiazepine receptor of rat cerebral cortex; format: tissue-based
Rattus norvegicus [6] = test: Minimum effective dose (ip) tested for its anxiolytic activity in rat using the shock-induced suppression of drinking (SSD) test.; format: functional; conditions: read-out: MED; how it was run: as §3
[7] = tested on: GABA-A receptor; anion channel; test: Inhibition of [3H]flunitrazepam binding to GABA-A benzodiazepine receptor of rat cerebral cortex (Not Significant at 5000 nM); format: tissue-based; how it was run: as §2
[8] = molecular target: T1, GABA-A receptor; anion channel (Rattus norvegicus); test: Displacement of [3H]flunitrazepam from GABA-A benzodiazepine receptor of rat cerebral cortex at 5000 nM; format: tissue-based; how it was run: as §2
Rattus norvegicus [9] = test: Minimum effective dose (po) tested for its anxiolytic activity in rat using the shock-induced suppression of drinking (SSD) test; NS is No Significant activity at 100 MG/kG; format: functional, organism-based; conditions: 100 M; how it was run: as §1
Rattus norvegicus [10] = test: Minimum effective dose (ip) tested for its anxiolytic activity in rat using the shock-induced suppression of drinking (SSD) test; NS is No Significant activity at […]; format: functional, organism-based; how it was run: as §3
Rattus norvegicus [11] = test: Minimum effective dose (po) tested for its anxiolytic activity in rat using the shock-induced suppression of drinking (SSD) test; NS is No Significant activity at […]; format: functional, organism-based; how it was run: as §1
Rattus norvegicus [12] = test: Minimum effective dose (po) tested for its anxiolytic activity in rat using the shock-induced suppression of drinking (SSD) test; NS is No Significant activity at 50 mg/Kg; format: functional, organism-based; how it was run: as §1
Rattus norvegicus [13] = test: Minimum effective dose (ip) tested for its anxiolytic activity in rat using the shock-induced suppression of drinking (SSD) test; NS is No Significant activity at 160 mg/Kg; format: functional, organism-based; how it was run: as §3

IC50 [2]	IC50 [5] [nM]	Structure (SMILES)	minimal effective dose (Rattus norvegicus [1]) [mg/kg]	other results
Not Active	–	C#CCN(C)C(=O)c1cnc2c(cnn2CCCCC)c1N	6.3	–
–	–	CCCCCn1ncc2c(N)c(C(=O)OCC(C)C)c(C)nc21	–	inhibition [3]: 55%; MED (Rattus norvegicus [4]): inactive
–	460	CCOC(=O)c1c(C)nc2c(cnn2CC)c1N	–	minimal effective dose (Rattus norvegicus [6]): 75 mg/kg
Not Active	–	C=CCNC(=O)c1cnc2c(cnn2CCCCC)c1NCCCC	–	NS (Rattus norvegicus [4]): inactive
Not Active	–	CCCCCn1ncc2c(N)c(C(=O)N(C)CCC)cnc21	6.3	–
–	79	CCOC(=O)c1c(C)nc2c(cnn2CCC(C)CC)c1N (configuration not stated)	–	minimal effective dose (Rattus norvegicus [6]): 25 mg/kg
–	–	CCOC(=O)c1c(C)nc2c(c(C)nn2CC)c1N	–	IC50 [7]: Not Active; MED (Rattus norvegicus [4]): inactive
–	5.7	C=CCOC(=O)c1cnc2c(cnn2CCC(C)C)c1N	–	minimal effective dose (Rattus norvegicus [6]): 25 mg/kg
Not Active	–	CCCCCn1ncc2c(N)c(C(=O)N3CCCC3)cnc21	–	minimal effective dose (Rattus norvegicus [6]): 50 mg/kg
Not Active	–	CCCCCn1ncc2c(N)c(C(=O)N(CC)CC)cnc21	25	–
Not Active	–	CC#CCCn1ncc2c(N)c(C(=O)N(C)CCC)cnc21	12.5	–
–	–	CCCCCn1ncc2c(N)c(C(=O)OC)c(C)nc21	–	inhibition [8]: 54%
–	414	CCCCCn1ncc2c(N)c(C(=O)NC(C)C)cnc21	–	minimal effective dose (Rattus norvegicus [6]): 25 mg/kg
–	16	C=CCOC(=O)c1cnc2c(cnn2CCCCC)c1N	–	MED (Rattus norvegicus [9]): inactive
–	156	CCOC(=O)c1c(C)nc2c(cnn2Cc2ccccc2)c1N	–	MED (Rattus norvegicus [4]): inactive
Not Active	–	C=CCN(C)C(=O)c1cnc2c(cnn2CCC#CC)c1N	12.5	–
–	302	CCCCCn1ncc2c(N)c(C(=O)OCC)c(CC)nc21	–	MED (Rattus norvegicus [10]): inactive
–	–	CCCCCn1ncc2c(N)c(C(=O)OCC)c(C(C)C)nc21	–	inhibition [3]: 54%; MED (Rattus norvegicus [11]): inactive
–	320	CCCCCCn1ncc2c(N)c(C(=O)OCC)c(C)nc21	–	minimal effective dose (Rattus norvegicus [6]): 50 mg/kg
Not Active	–	C=CCN(C)C(=O)c1cnc2c(cnn2CCCCC)c1N	12.5	–
Not Active	–	C=CCN(CC=C)C(=O)c1cnc2c(cnn2CCCCC)c1N	25	–
Not Active	–	CCCCCn1ncc2c(N)c(C(=O)N(CC)CCC)cnc21	25	–
–	391	CCOC(=O)c1c(C)nc2c(cnn2CC(C)CC)c1N (configuration not stated)	–	minimal effective dose (Rattus norvegicus [6]): 25 mg/kg
–	–	CCOC(=O)c1c(C)nc2c(cnn2CC)c1NC	–	MED (Rattus norvegicus [4]): inactive
–	–	CCCCCn1ncc2c(N)c(C(=O)NCCCC)c(C)nc21	–	MED (Rattus norvegicus [12]): inactive; inhibition [8]: 31%
Not Active	–	CCCCCn1ncc2c(N)c(C(=O)N(C)C)cnc21	12.5	–
–	–	CCOC(=O)c1cc2cnn(CC)c2nc1C	–	inhibition [8]: 14%; NS (Rattus norvegicus [13]): inactive
